Results as given in ChEMBL document CHEMBL4699429, “Novel 1,3,4-thiadiazole compounds as potential MAO-A inhibitors - design, synthesis, biological evaluation and molecular modelling” (RSC Med Chem, 2020).
pIC50: −log10 of the molar value.

biological target: T1, Amine oxidase [flavin-containing] A (Homo sapiens, UniProt P21397); test: Inhibition of human recombinant MAO-A at 0.01 nM using tyramine as substrate preincubated with enzyme for 30 mins followed by incubation with substrate for 30 mins by Amplex Red reagent based fluorometric method relative to control; conditions: 0.5 h, time 60 min
T1 sequence (P21397 whole entry): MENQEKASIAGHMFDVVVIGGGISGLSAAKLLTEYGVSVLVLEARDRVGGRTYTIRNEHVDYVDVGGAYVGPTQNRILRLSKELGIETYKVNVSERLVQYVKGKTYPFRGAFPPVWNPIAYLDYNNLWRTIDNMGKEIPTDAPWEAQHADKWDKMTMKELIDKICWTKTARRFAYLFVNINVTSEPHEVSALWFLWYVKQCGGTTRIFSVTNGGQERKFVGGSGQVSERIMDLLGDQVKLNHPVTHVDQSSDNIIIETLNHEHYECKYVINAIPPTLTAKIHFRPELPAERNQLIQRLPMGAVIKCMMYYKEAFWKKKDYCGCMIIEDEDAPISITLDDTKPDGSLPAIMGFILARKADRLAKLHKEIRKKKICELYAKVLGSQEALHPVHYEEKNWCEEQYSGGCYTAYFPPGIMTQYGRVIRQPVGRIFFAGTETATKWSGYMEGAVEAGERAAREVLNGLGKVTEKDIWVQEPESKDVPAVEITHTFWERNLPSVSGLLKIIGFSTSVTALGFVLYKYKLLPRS
Procedure, shortened: (§1)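 Recombinant hMAO-A at 0.5 U/mL in phosphate buffer. Inhibitors are dissolved in 2% DMSO and preincubated with enzyme at 37 °C for 30 min. The working solution is then added: horseradish peroxidase, Amplex (Ampliflu) red and tyramine. Fluorescence (Ex/Em 535/587 nm) is read at 5-min intervals over 30 min at 37 °C. Controls use 2% DMSO. Background without enzyme is subtracted. Peroxidase interference is checked with H2O2.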

SMILES	inhibition at 10 pM
C=CCNc1nnc(SCC(=O)N(Cc2cccc([N+](=O)[O-])c2)c2ccc(F)cc2)s1	10.2%
CCNc1nnc(SCC(=O)N(Cc2cccc([N+](=O)[O-])c2)c2ccc(F)cc2)s1	10.3%
O=C(NCCN1CCOCC1)c1ccc(Cl)cc1 [MOCLOBEMIDE]	7.25%
C#CCN(C)CCCOc1ccc(Cl)cc1Cl [CLORGILINE]	11.3%

biological target: T1, Amine oxidase [flavin-containing] A; test: Inhibition of human recombinant MAO-A at 0.01 uM using tyramine as substrate preincubated with enzyme for 30 mins followed by incubation with substrate for 30 mins by Amplex Red reagent based fluorometric method relative to control; conditions: 0.5 h, time 60 min; procedure, shortened: as §1

SMILES	inhibition at 0.01 µM
C=CCNc1nnc(SCC(=O)N(Cc2cccc([N+](=O)[O-])c2)c2ccc(F)cc2)s1	32.7%
CCNc1nnc(SCC(=O)N(Cc2cccc([N+](=O)[O-])c2)c2ccc(F)cc2)s1	30.3%
O=C(NCCN1CCOCC1)c1ccc(Cl)cc1 [MOCLOBEMIDE]	19.6%
C#CCN(C)CCCOc1ccc(Cl)cc1Cl [CLORGILINE]	35.3%

biological target: T1, Amine oxidase [flavin-containing] A; test: Inhibition of human recombinant MAO-A at 1 nM using tyramine as substrate preincubated with enzyme for 30 mins followed by incubation with substrate for 30 mins by Amplex Red reagent based fluorometric method relative to control; conditions: 0.5 h, time 60 min; procedure, shortened: as §1

SMILES	inhibition at 0.001 µM
C=CCNc1nnc(SCC(=O)N(Cc2cccc([N+](=O)[O-])c2)c2ccc(F)cc2)s1	20.5%
CCNc1nnc(SCC(=O)N(Cc2cccc([N+](=O)[O-])c2)c2ccc(F)cc2)s1	21%
O=C(NCCN1CCOCC1)c1ccc(Cl)cc1 [MOCLOBEMIDE]	15.4%
C#CCN(C)CCCOc1ccc(Cl)cc1Cl [CLORGILINE]	21.7%

biological target: T1, Amine oxidase [flavin-containing] A; test: Inhibition of human recombinant MAO-A at 100 uM using tyramine as substrate preincubated with enzyme for 30 mins followed by incubation with substrate for 30 mins by Amplex Red reagent based fluorometric method relative to control; conditions: 0.5 h, time 60 min; procedure, shortened: as §1

SMILES	inhibition at 100 µM
C=CCNc1nnc(SCC(=O)N(Cc2cccc([N+](=O)[O-])c2)c2ccc(F)cc2)s1	86.4%
O=C(CSc1nnc(Nc2ccccc2)s1)N(Cc1cccc([N+](=O)[O-])c1)c1ccc(F)cc1	41.4%
Cc1ccc(Nc2nnc(SCC(=O)N(Cc3cccc([N+](=O)[O-])c3)c3ccc(F)cc3)s2)cc1	42.7%
CCNc1nnc(SCC(=O)N(Cc2cccc([N+](=O)[O-])c2)c2ccc(F)cc2)s1	89.5%
O=C(NCCN1CCOCC1)c1ccc(Cl)cc1 [MOCLOBEMIDE]	83.1%
C#CCN(C)CCCOc1ccc(Cl)cc1Cl [CLORGILINE]	92.1%

biological target: T1, Amine oxidase [flavin-containing] A; test: Inhibition of human recombinant MAO-A using tyramine as substrate preincubated with enzyme for 30 mins followed by incubation with substrate for 30 mins by Amplex Red reagent based fluorometric method; conditions: not given
Procedure, shortened: as §1, with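 “tyramine.” for “tyramine. Fluorescence (Ex/Em 535/587 nm) is read at 5-min intervals over 30 min at 37 °C.”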

SMILES	pIC50
C=CCNc1nnc(SCC(=O)N(Cc2cccc([N+](=O)[O-])c2)c2ccc(F)cc2)s1	6.30
CCNc1nnc(SCC(=O)N(Cc2cccc([N+](=O)[O-])c2)c2ccc(F)cc2)s1	6.47

biological target: T1, Amine oxidase [flavin-containing] A; test: Inhibition of human recombinant MAO-A at 0.1 nM using tyramine as substrate preincubated with enzyme for 30 mins followed by incubation with substrate for 30 mins by Amplex Red reagent based fluorometric method relative to control; conditions: 0.5 h, time 60 min; procedure, shortened: as §1

SMILES	inhibition at 0.0001 µM
C=CCNc1nnc(SCC(=O)N(Cc2cccc([N+](=O)[O-])c2)c2ccc(F)cc2)s1	13.5%
CCNc1nnc(SCC(=O)N(Cc2cccc([N+](=O)[O-])c2)c2ccc(F)cc2)s1	14.2%
O=C(NCCN1CCOCC1)c1ccc(Cl)cc1 [MOCLOBEMIDE]	12.8%
C#CCN(C)CCCOc1ccc(Cl)cc1Cl [CLORGILINE]	17%

biological target: T1, Amine oxidase [flavin-containing] A; test: Inhibition of human recombinant MAO-A at 1 mM using tyramine as substrate preincubated with enzyme for 30 mins followed by incubation with substrate for 30 mins by Amplex Red reagent based fluorometric method relative to control; conditions: 0.5 h, time 60 min; procedure, shortened: as §1

SMILES	inhibition at 1000 µM
C=CCNc1nnc(SCC(=O)N(Cc2cccc([N+](=O)[O-])c2)c2ccc(F)cc2)s1	92%
O=C(CSc1nnc(Nc2ccccc2)s1)N(Cc1cccc([N+](=O)[O-])c1)c1ccc(F)cc1	89.5%
Cc1ccc(Nc2nnc(SCC(=O)N(Cc3cccc([N+](=O)[O-])c3)c3ccc(F)cc3)s2)cc1	87.6%
CCNc1nnc(SCC(=O)N(Cc2cccc([N+](=O)[O-])c2)c2ccc(F)cc2)s1	93.6%
O=C(NCCN1CCOCC1)c1ccc(Cl)cc1 [MOCLOBEMIDE]	95.3%
C#CCN(C)CCCOc1ccc(Cl)cc1Cl [CLORGILINE]	96.4%

biological target: T2, Amine oxidase [flavin-containing] B (Homo sapiens, UniProt P27338); test: Inhibition of human recombinant MAO-B at 100 uM using tyramine as substrate preincubated with enzyme for 30 mins followed by incubation with substrate for 30 mins by Amplex Red reagent based fluorometric method relative to control; conditions: 0.5 h, read-out: INH
T2 sequence (P27338 whole entry): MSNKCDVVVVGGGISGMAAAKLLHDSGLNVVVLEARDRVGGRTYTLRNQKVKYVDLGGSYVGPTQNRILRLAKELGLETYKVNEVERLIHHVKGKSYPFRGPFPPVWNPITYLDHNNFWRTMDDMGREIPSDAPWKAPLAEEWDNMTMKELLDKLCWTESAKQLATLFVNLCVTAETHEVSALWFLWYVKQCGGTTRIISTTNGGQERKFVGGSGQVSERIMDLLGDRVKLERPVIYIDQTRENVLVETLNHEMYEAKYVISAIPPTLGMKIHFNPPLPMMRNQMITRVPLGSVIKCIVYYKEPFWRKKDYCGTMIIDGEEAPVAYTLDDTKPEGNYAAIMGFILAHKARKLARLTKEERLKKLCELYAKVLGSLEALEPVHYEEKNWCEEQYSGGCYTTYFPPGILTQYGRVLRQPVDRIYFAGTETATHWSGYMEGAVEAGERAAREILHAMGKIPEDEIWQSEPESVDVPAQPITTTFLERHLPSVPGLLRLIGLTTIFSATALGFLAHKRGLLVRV

SMILES	inhibition at 100 µM
C=CCNc1nnc(SCC(=O)N(Cc2cccc([N+](=O)[O-])c2)c2ccc(F)cc2)s1	29.2%
O=C(CSc1nnc(Nc2ccccc2)s1)N(Cc1cccc([N+](=O)[O-])c1)c1ccc(F)cc1	20.7%
Cc1ccc(Nc2nnc(SCC(=O)N(Cc3cccc([N+](=O)[O-])c3)c3ccc(F)cc3)s2)cc1	26.5%
CCNc1nnc(SCC(=O)N(Cc2cccc([N+](=O)[O-])c2)c2ccc(F)cc2)s1	22.4%

biological target: T1, Amine oxidase [flavin-containing] A; test: Inhibition of human recombinant MAO-A at 0.1 uM using tyramine as substrate preincubated with enzyme for 30 mins followed by incubation with substrate for 30 mins by Amplex Red reagent based fluorometric method relative to control; conditions: 0.5 h, time 60 min; procedure, shortened: as §1

SMILES	inhibition at 0.1 µM
C=CCNc1nnc(SCC(=O)N(Cc2cccc([N+](=O)[O-])c2)c2ccc(F)cc2)s1	43.2%
CCNc1nnc(SCC(=O)N(Cc2cccc([N+](=O)[O-])c2)c2ccc(F)cc2)s1	42.1%
O=C(NCCN1CCOCC1)c1ccc(Cl)cc1 [MOCLOBEMIDE]	24.5%
C#CCN(C)CCCOc1ccc(Cl)cc1Cl [CLORGILINE]	63.9%

biological target: T1, Amine oxidase [flavin-containing] A; test: Inhibition of human recombinant MAO-A at 1 uM using tyramine as substrate preincubated with enzyme for 30 mins followed by incubation with substrate for 30 mins by Amplex Red reagent based fluorometric method relative to control; conditions: 0.5 h, time 60 min; procedure, shortened: as §1

SMILES	inhibition at 1 µM
C=CCNc1nnc(SCC(=O)N(Cc2cccc([N+](=O)[O-])c2)c2ccc(F)cc2)s1	56.5%
CCNc1nnc(SCC(=O)N(Cc2cccc([N+](=O)[O-])c2)c2ccc(F)cc2)s1	61.9%
O=C(NCCN1CCOCC1)c1ccc(Cl)cc1 [MOCLOBEMIDE]	35.8%
C#CCN(C)CCCOc1ccc(Cl)cc1Cl [CLORGILINE]	79.1%

biological target: T2, Amine oxidase [flavin-containing] B; test: Inhibition of human recombinant MAO-B at 1 mM using tyramine as substrate preincubated with enzyme for 30 mins followed by incubation with substrate for 30 mins by Amplex Red reagent based fluorometric method relative to control; conditions: 0.5 h, read-out: INH

SMILES	inhibition at 1000 µM
C=CCNc1nnc(SCC(=O)N(Cc2cccc([N+](=O)[O-])c2)c2ccc(F)cc2)s1	38.1%
O=C(CSc1nnc(Nc2ccccc2)s1)N(Cc1cccc([N+](=O)[O-])c1)c1ccc(F)cc1	43.1%
Cc1ccc(Nc2nnc(SCC(=O)N(Cc3cccc([N+](=O)[O-])c3)c3ccc(F)cc3)s2)cc1	37.9%
CCNc1nnc(SCC(=O)N(Cc2cccc([N+](=O)[O-])c2)c2ccc(F)cc2)s1	41.3%

biological target: T1, Amine oxidase [flavin-containing] A; test: Inhibition of human recombinant MAO-A at 10 uM using tyramine as substrate preincubated with enzyme for 30 mins followed by incubation with substrate for 30 mins by Amplex Red reagent based fluorometric method relative to control; conditions: 0.5 h, time 60 min; procedure, shortened: as §1

SMILES	inhibition at 10 µM
C=CCNc1nnc(SCC(=O)N(Cc2cccc([N+](=O)[O-])c2)c2ccc(F)cc2)s1	75.2%
CCNc1nnc(SCC(=O)N(Cc2cccc([N+](=O)[O-])c2)c2ccc(F)cc2)s1	74.1%
O=C(NCCN1CCOCC1)c1ccc(Cl)cc1 [MOCLOBEMIDE]	62.4%
C#CCN(C)CCCOc1ccc(Cl)cc1Cl [CLORGILINE]	88.5%

biological target: T1, Amine oxidase [flavin-containing] A; test: Inhibition of human recombinant MAO-A assessed as enzyme residual activity using tyramine as substrate at 4XIC50 incubated with enzyme for 15 mins followed by substrate addition by Amplex Red reagent based fluorometric method relative to control; conditions: 0.25 h
Procedure, shortened: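 Recombinant hMAO-A (1 U mL⁻¹) preincubated with inhibitor for 15 min at 37 °C in 0.05 M potassium phosphate, pH 7.4, with 5% sucrose and 1% DMSO. The mixture was dialysed 24 h at 4 °C (12 000 Da cut-off) against 100 mM potassium phosphate, pH 7.4, 5% sucrose, with two buffer changes. Residual activity was then measured in triplicate and reported as mean ± SEM.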

SMILES	Activity
O=C(NCCN1CCOCC1)c1ccc(Cl)cc1 [MOCLOBEMIDE]	31.253%
C#CCN(C)CCCOc1ccc(Cl)cc1Cl [CLORGILINE]	88.315%
